Activity calls are given as the source filed them. The calls are words filed in the database; no cut-off is given here.
Tests used:
[1] = species: Sus scrofa; test: Inhibition of pig brain microtubule assembly at 100 uM
Outline: (§1)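 Microtubule protein purified from fresh porcine brain by repeated polymerization/depolymerization cycles in 100 mM MES, 1 mM EGTA, 0.5 mM MgCl2, 1 mM GTP, 1 mM 2-mercaptoethanol, pH 6.5; 1.3 mg/mL protein; DMSO-dissolved sample (final DMSO <2%); assembly followed by turbidity at 400 nm, 37 °C.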

[2] = test system: Oocyte; test: Inhibition of 1-methyladenine-stimulated meiotic maturation in Asterina pectinifera immature oocytes assessed as germinal vesicle breakdown at 100 uM after 60 mins; format: functional, cell-based; conditions: Patiria pectinifera
Outline: (§2)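 Immature oocytes from wild-caught Asterina pectinifera ovaries, 100 cells/mL; DMSO-dissolved sample added, held on ice 10 min, then 1-MeAde (1.25 µM, as added) added; incubated 20 °C for 60 min; germinal vesicle state scored under inverted microscope.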

[3] = Inhibition of pig brain microtubule assembly; parameters: species or system Sus scrofa; outline: as §1
[4] = Inhibition of 1-methyladenine-stimulated meiotic maturation in Asterina pectinifera immature oocytes assessed as germinal vesicle breakdown after 60 mins; format: functional, cell-based, Patiria pectinifera; conditions: oocyte; outline: as §2

Row | SMILES | Activity [1] | Activity [2] | IC50 [3] [µM] | IC50 [4] [µM]
1 | COc1c(Br)c(Br)c(Br)c(Br)c1Oc1cc(Br)cc(Br)c1O | inactive | inactive | – | –
2 | COc1cc(Br)cc(Br)c1Oc1cc(Br)cc(Br)c1O | inactive | inactive | – | –
3 | Oc1c(Br)cc(Br)cc1Oc1c(O)c(Br)c(Br)c(Br)c1Br | – | – | 29.6 | 3.6
4 | Oc1cc(Br)c(Br)c(Br)c1Oc1c(Br)ccc(Br)c1O | – | – | 20.9 | 4.2
5 | COc1cc(Br)cc(Br)c1Oc1c(Br)ccc(Br)c1O | inactive | inactive | – | –
6 | Oc1c(Br)cc(Br)cc1Oc1c(Br)cc(Br)c(Br)c1O | – | – | 33.5 | 4.2
7 | COc1cc(Br)cc(Br)c1Oc1cc(Br)cc(Br)c1OC | inactive | inactive | – | –
8 | COc1c(Br)c(Br)cc(Br)c1Oc1cc(Br)cc(Br)c1O | inactive | inactive | – | –
9 | Oc1c(Br)cc(Br)cc1Oc1ccc(Br)cc1Br | inactive | inactive | – | –
10 | COc1cc(Br)c(Br)c(Br)c1Oc1cc(Br)cc(Br)c1O | inactive | inactive | – | –
11 | COc1cc(Br)c(Br)c(Br)c1Oc1cc(Br)cc(Br)c1OC | inactive | inactive | – | –

Reference: ChEMBL document CHEMBL1146516, “Isolation and characterization of polybrominated diphenyl ethers as inhibitors of microtubule assembly from the marine sponge Phyllospongia dendyi collected at Palau” (J Nat Prod, 2004)
